Screening data deposited in PubChem by Sanford-Burnham Center for Chemical Genomics.
STEP block = STEP (human) phosphatase inhibition; recombinant STEP, OMFP fluorogenic substrate, fluorescence; inhibition, % at 20 µM; 360,000 compounds, 0.25% hits; AID 588621;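 active = inhibition at 20 µM, scaled per plate between control wells, above about 37%, limit read from the data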;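 also: 0% = DMSO with enzyme and substrate and 100% = substrate only without enzyme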
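Also added – OMFP at 25 µM · Test system – STEP tyrosine phosphatase · Technique – FITC-channel fluorescence of OMFP product · Schedule – 20 min at room temperature, dark · Evaluation – control-normalized % inhibition with plate pattern correction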
Scp-1 inhibitor = Scp-1 (human) phosphatase inhibition | Q9GZU7 | Recombinant Scp1, phosphopeptide, malachite green phosphate absorbance | inhibition, % at 20 µM | 340,000 compounds, 0.88% hits;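 active = inhibition above about 50% at 20 µM, limit read from the data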;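 also: plate controls were DMSO wells with enzyme for no effect and wells lacking enzyme for full effect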
Target sequence (Q9GZU7 76-261 limits assumed): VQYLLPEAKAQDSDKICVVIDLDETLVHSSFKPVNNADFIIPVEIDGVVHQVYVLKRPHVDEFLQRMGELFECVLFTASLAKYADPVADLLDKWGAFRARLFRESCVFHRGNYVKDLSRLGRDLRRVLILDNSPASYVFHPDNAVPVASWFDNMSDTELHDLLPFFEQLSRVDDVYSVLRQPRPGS
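Times: enzyme reaction 45 min at room temperature, colour 5 min, stabilisation 30 min. Material: SCP-1 catalytic fragment, aa 76-261. Medium: Acidic Tris acetate buffer with magnesium and detergent. Signal: colorimetric free-phosphate detection, absorbance 630 nm. Read-out basis: % inhibition of SCP-1 phosphate liberation. Reagent: Phosphorylated 17-residue peptide substrate.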
LMPTP inh = LMPTP (human) inhibition. 360,000 compounds, 0.22% hits. inhibition, % at 20 µM. P24666. recombinant LMPTP-A, OMFP fluorogenic substrate, fluorescence intensity;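 active = compounds that cut the enzyme signal by at least half of the control window in the single-dose screen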;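 also: plate controls were DMSO wells with enzyme plus substrate for no effect and substrate without enzyme for full effect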
Target sequence (P24666 whole entry, looked up): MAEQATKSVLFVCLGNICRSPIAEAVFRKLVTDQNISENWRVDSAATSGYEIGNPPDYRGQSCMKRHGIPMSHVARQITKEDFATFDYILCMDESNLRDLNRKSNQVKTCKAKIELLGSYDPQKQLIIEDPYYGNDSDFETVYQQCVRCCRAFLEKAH
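Test system – LMPTP-A enzyme · Amount – LMPTP-A at 0.625 nM final in the reaction · Buffer or medium – Bis-Tris pH 6.0, DTT, detergent · Reagent – OMFP 400 µM · Doses – single 20 µM dose · Schedule – reaction 50 min, room temperature, dark · Detection – fluorescence intensity of OMFP turnover product · Evaluation – percent inhibition versus substrate-only and uninhibited controls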
DNMT1 inh = DNMT1 (human) enzyme inhibition | P26358 | DNMT1 molecular beacon, Hinp1I cleavage, fluorescence | inhibition (reported as % activation of signal), % at 10 µM | 360,000 compounds, 0.83% hits | AID 588458; in the data active = inhibition above about 50%
SUMO1-SIM PPI = modulators of human SUMO1-mediated protein-protein interactions. SUMO1 binding to a labelled peptide, TR-FRET, 1 h. inhibition, % at 20 µM. 360,000 compounds, 0.33% hits; in the data active = inhibition above about 37%
Rpn11 inh = blocks the human proteasome subunit Rpn11. inhibition, % at 20 µM. 360,000 compounds, 0.59% hits. human 26S proteasome, Ub4-pepOG fluorescence polarization; 20S core pre-blocked with epoxomicin. AID 588493;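 active = inhibition at 20 µM, scaled to each plate's controls, above about 33%, limit read from the data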
Target sequence (O00487 whole entry, looked up): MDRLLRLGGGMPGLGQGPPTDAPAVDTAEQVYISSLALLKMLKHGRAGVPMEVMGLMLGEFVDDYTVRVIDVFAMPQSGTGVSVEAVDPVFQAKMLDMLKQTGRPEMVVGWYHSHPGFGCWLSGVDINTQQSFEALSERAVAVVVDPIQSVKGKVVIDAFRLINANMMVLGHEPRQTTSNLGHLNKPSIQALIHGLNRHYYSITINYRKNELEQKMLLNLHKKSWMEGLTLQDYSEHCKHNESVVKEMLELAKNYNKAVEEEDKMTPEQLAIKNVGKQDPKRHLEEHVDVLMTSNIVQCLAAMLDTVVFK
* hit, by the source's call; i = inactive; / = not tested or not shown; + = active, no number. Sampled rows, rich in hits. Any-hit rate of the full collection: about 2.3%.

SMILES	STEP block	Scp-1 inhibitor	LMPTP inh	DNMT1 inh	SUMO1-SIM PPI	Rpn11 inh
N#C/C(=C\c1ccc(C(=O)O)cc1)c1nc2sc3c(c2c(=O)[nH]1)CCCC3	-6.4	75.7*	26.6	43.4	31.2	/
CCCCN(C(=O)c1cc(S(=O)(=O)N2CCCCCC2)ccc1OC)c1ccccc1	3.2	-6.6	2.0	-1.9	59.9*	8.9
O=C(N=C1SC2CS(=O)(=O)CC2N1Cc1ccccc1Cl)C1CC1 (stereo unspecified)	-0.5	-5.5	1.4	1.2	-2.6	-4.5
CCc1nc(N)nc(N)c1-c1ccc(Cl)cc1	-0.3	-0.7	55.8*	0.7	7.6	4.4
CC1NC(=O)c2cccnc2-n2c1nc1ccccc1c2=O (stereo unspecified)	0.0	/	-1.1	0.0	-0.1	-4.2
O=C(NCc1cccnc1)C1C2C=CC(C2)C1C(=O)Nc1cccc(C(F)(F)F)c1 (stereo unspecified)	3.4	/	-0.2	-1.2	40.3*	-1.0
CC1(C(=O)NCc2ccccc2Br)CCN1C(=O)CCc1ccc(Cl)cc1Cl (stereo unspecified)	-3.9	/	0.6	5.5	7.0	5.2
CCC(C(=O)NC(C)(C)C)n1c(-c2ccc3c(c2)OCO3)nc2ccccc21 (stereo unspecified)	/	/	0.2	/	0.8	/
O=C(CC12CC3CC(CC(C3)C1)C2)NCc1ccc(F)cc1	-0.8	-7.3	1.0	0.4	-3.5	3.8
CCc1ccc(O)c(N=Cc2ccccc2O)c1	-2.3	-5.6	-0.8	-3.1	0.9	/
O=C(NCc1ccc(OC(F)(F)F)cc1)C1CC(c2ccccc2C(F)(F)F)=NO1 (stereo unspecified)	1.8	-11.3	1.4	3.6	7.9	-9.2
COCC(C)OC(=O)c1c(N)n(CC(C)C)c2nc3ccccc3nc12 (stereo unspecified)	3.4	4.6	19.6	60.0*	41.3*	15.3
Cc1coc2c1C(=O)C(=O)c1c-2ccc2c1CCCC2(C)C	3.1	-4.3	8.5	51.9*	9.2	3.1
CC(=O)c1sc(N/N=C2\CC3CCC2(C)C3(C)C)nc1C (stereo unspecified)	-0.5	-4.1	0.8	-2.1	-7.2	9.3
Cc1cc(C)n2nc(SCC(=O)N/N=C/c3ccc(F)cc3)nc2n1	-4.3	3.1	-1.7	3.4	50.7*	-16.2
Nc1ccc(C(=O)N/N=C\c2cc(N=Nc3cccc4ccccc34)ccc2O)cc1	10.1	37.7	3.9	43.8	65.2*	1.2
O=C(NC1CCN(Cc2ccccc2)CC1)c1cc(S(=O)(=O)N2CCOCC2)ccc1Cl	-2.9	-4.9	1.4	1.4	-0.1	0.6
C[n+]1c(-c2ccccc2)cc2c(=Cc3ccc([N+](=O)[O-])cc3)c3ccccc3n21	1.2	22.0	13.4	51.9*	-24.1	5.5
CCn1cc(C(=O)O)c(=O)c2cnc(N3CCN(C(=S)NC(=O)c4ccc(OC)cc4)CC3)nc21	10.1	-4.7	65.3*	2.6	6.6	-0.8
Cc1ccc(-n2sc3ccccc3c2=O)cc1	-2.8	63.7*	0.0	5.0	1.8	4.0
Cc1ccc(-n2nc3c(N4CCC(C(=O)NCc5ccc(C)o5)CC4)nnc(C)c3c2C)cc1	0.5	3.4	65.1*	-7.5	32.9	39.5
CCCCC(CC)CN=C(N)NC(N)=NCCCCCCN=C(N)NC(N)=NCC(CC)CCCC (stereo unspecified)	6.9	-11.7	0.7	-85.6	86.0*	101.6*
CCN1/C(=C/C=C/c2oc3ccc(-c4ccccc4)cc3[n+]2CC)Oc2ccc(-c3ccccc3)cc21	i	18.2	13.7	148.6*	57.0*	-64.0
CCOC(=O)C1=C(C)N=c2s/c(=C/c3ccc(OCC(=O)O)cc3)c(=O)n2C1c1ccc(SC)cc1 (stereo unspecified)	85.1*	/	48.4	38.7	27.2	22.3
Cc1c(NC(=O)CN2CCN(c3ccc(O)cc3)CC2)c(=O)n(-c2ccccc2)n1C	-0.4	-10.6	0.7	-6.9	-0.4	0.1
SMILES	STEP block	Scp-1 inhibitor	LMPTP inh	DNMT1 inh	SUMO1-SIM PPI	Rpn11 inh
Fc1cccc(Cc2c(-c3ccco3)nc3ccc(Br)cn23)c1	3.1	/	9.3	50.0*	2.0	9.0
Cc1noc(C)c1S(=O)(=O)N(Cc1ccccc1)C(C)C	1.5	-5.1	-1.3	3.5	0.4	0.5
Cc1ccc(OCC(=O)NNC(=O)c2ccc(NC(=O)C3CC3)cc2)c(C)c1	0.0	-7.6	-1.8	-0.4	0.5	3.2
CC(=O)OC[C@]1(OC(C)=O)C[C@@]23CC[C@H]4[C@@](C)(CCC[C@@]4(C)C(=O)O)[C@@H]2CC[C@@H]1C3	-1.0	-6.2	20.4	7.3	9.9	0.0
CCOC(=O)/C(C#N)=C/c1c(N2CCN(c3ccccc3)CC2)nc2ccccn2c1=O	-0.2	-4.0	2.5	-4.0	-26.1	13.1
COc1ccc(CN(C)CCCn2cnc3c(OC)ncnc32)cc1OC	-1.7	/	-2.1	0.8	6.4	-0.3
COc1cc(/C=N/NC(=O)c2nnn(-c3nonc3N)c2C(C)C)ccc1OCc1ccccc1	1.6	-6.8	5.8	-15.4	-2.5	-2.5
CC1=C(C(=O)Nc2ccccc2C)C(c2ccc(C)o2)n2c(s/c(=C/c3ccccc3)c2=O)=N1 (stereo unspecified)	-2.0	-4.9	1.2	-3.0	-0.9	2.9
CC(=O)c1c(O)c(C)c(O)c2c1OC1=Cc3c(c(C)nn3C)C(=O)C12C (stereo unspecified)	-1.5	/	2.0	6.2	-1.9	1.7
Cc1cc(N2CCN(C(C(=O)NC3CCCC3)c3ccco3)CC2)c2ccccc2n1 (stereo unspecified)	/	/	56.5*	/	5.9	/
N#C/C(=C\c1ccc(O)c(O)c1)C(=O)Nc1cccc2ncccc12	0.4	27.6	65.8*	15.9	6.9	14.2
CCOC(=O)c1c(NC(=O)CSc2nnc(C)c(=O)[nH]2)sc2c1CCCC2	3.6	-13.4	-1.0	-4.5	24.5	8.1
NC(=S)n1[nH]c(-c2ccc([N+](=O)[O-])cc2)c(N=Nc2ccc(Cl)cc2)c1=O	3.7	3.4	28.7	107.5*	87.2*	20.6
CCOc1cc(/C=N/NC(=O)c2ccc(-c3csc(Nc4ccc(C)cc4)n3)cc2)ccc1OCC(=O)O	83.6*	66.2*	91.6*	77.5*	18.7	-7.8
CCc1cccc(NC(=O)Cn2cc3c(n2)CCCC3)c1	0.8	-4.2	0.6	-0.9	1.5	3.6
CN(C)c1ccc2nc3ccc(=[N+](C)C)cc-3sc2c1	3.9	10.0	13.5	27.7	5.2	18.8
COCCCNc1c2c3c(cccc3[nH]c1=O)C(=O)c1ccccc1-2	i	-1.6	-29.7	+	-173.4	-182.1
Cc1coc2c1C(=O)C(=O)c1c-2ccc2c(C)cccc12	13.7	37.9	22.2	95.1*	22.0	-41.8
CCCCc1ccc(NC(=O)CC(C)(C)C)cc1	3.2	-6.3	1.6	9.1	0.4	-3.5
CCc1nc(N)nc(N)c1-c1ccc(N(C)Cc2ccccc2)c([N+](=O)[O-])c1	-0.5	-0.3	78.7*	-9.6	-18.8	3.8
COc1ccc(-c2cc(NC=O)c3ncc(-c4cnn(C)c4)n3c2)cc1	-2.6	/	-0.3	-3.3	-18.8	5.4
N=c1c(C(=O)NCc2ccco2)cc2c(=O)n3ccccc3nc2n1CCc1ccccc1	-0.6	0.8	54.7*	26.8	-7.3	-36.8
